Reference: ChEMBL document CHEMBL5352501, “Catalytic Degraders Effectively Address Kinase Site Mutations in EML4-ALK Oncogenic Fusions” (J Med Chem, 2023)
In brackets after ≈: the same amount, converted by molar mass. Activity calls are given as the source filed them. The calls are words filed in the database; no cut-off is given here.

Experiments:
[1] = biological target: ALK tyrosine kinase receptor (Homo sapiens, UniProt Q9UM73); assay: Inhibition of N-terminal flag-tagged NanoLuc fused ALK kinase domain (1072 to 1410 residues) (unknown origin) expressed in mouse BaF3 cells assessed as reduction in BRET signal incubated for 2 hrs in presence of CPD-1571 tracer by NanoBRET assay; format: cell-based
ALK tyrosine kinase receptor, sequence (Q9UM73 whole entry, the tested form may be a part): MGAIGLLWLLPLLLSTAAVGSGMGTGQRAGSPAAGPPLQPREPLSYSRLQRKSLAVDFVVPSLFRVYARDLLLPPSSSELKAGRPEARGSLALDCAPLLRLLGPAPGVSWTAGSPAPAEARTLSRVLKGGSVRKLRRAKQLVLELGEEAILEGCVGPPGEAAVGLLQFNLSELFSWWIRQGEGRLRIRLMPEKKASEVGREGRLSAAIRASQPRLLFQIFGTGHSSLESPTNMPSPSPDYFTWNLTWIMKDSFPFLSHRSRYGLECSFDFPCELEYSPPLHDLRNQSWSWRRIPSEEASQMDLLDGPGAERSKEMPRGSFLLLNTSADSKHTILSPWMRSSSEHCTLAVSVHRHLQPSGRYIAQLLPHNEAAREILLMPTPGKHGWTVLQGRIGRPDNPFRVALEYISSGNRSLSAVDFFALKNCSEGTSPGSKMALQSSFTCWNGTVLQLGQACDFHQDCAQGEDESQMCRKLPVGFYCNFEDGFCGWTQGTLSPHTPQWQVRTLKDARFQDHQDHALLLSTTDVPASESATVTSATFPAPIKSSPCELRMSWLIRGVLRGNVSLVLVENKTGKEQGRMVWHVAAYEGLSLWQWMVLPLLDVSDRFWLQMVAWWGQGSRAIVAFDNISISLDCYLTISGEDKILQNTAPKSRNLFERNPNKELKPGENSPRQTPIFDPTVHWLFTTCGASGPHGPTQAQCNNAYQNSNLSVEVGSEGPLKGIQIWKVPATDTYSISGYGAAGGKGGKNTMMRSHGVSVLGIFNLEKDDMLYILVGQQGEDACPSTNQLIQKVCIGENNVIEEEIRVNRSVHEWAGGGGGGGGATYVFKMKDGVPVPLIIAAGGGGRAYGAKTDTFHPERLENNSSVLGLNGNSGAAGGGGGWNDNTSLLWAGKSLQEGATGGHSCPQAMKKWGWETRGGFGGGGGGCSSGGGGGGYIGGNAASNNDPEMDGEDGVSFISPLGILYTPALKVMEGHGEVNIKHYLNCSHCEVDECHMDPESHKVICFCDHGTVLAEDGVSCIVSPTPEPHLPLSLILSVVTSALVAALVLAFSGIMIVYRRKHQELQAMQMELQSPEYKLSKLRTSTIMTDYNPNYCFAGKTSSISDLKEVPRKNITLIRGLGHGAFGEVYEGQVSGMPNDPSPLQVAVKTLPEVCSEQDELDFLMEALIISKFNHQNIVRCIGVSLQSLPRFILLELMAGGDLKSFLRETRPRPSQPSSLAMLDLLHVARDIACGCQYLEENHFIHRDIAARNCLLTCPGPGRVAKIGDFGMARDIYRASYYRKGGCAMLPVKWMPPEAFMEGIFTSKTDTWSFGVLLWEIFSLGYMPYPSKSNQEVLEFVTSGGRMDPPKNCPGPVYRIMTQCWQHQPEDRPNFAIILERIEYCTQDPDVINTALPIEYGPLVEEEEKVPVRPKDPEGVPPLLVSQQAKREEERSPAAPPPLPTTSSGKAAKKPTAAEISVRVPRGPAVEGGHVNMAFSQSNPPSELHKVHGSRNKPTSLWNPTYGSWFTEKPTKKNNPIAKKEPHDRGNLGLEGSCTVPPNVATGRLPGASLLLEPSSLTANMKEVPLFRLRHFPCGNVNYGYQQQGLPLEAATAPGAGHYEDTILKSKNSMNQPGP

[2] = tested on: Protein cereblon/ALK tyrosine kinase receptor/Echinoderm microtubule-associated protein-like 4 (Homo sapiens), Q9UM73+Q9HC35+Q96SW2 [UNDEFINED MUTATION]; assay: PROTAC activity at human CRBN/HiBit-tagged EML4-ALK variant 3b G1202R mutant expressed in mouse BaF3 cells assessed as induction of EML4-ALK variant 3b fusion protein degradation at 2 uM incubated for 4 hrs by Nano-Glo HiBiT assay relative to control; format: cell-based
Outline: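 Ba/F3 cells stably expressing humanized CRBN and HiBiT-tagged EML4-ALK v3 (WT or mutant) were treated for 4 h. Remaining fusion protein was quantified by HiBiT bioluminescence relative to control.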

[3] = biological target: Protein cereblon/ALK tyrosine kinase receptor/Echinoderm microtubule-associated protein-like 4 (Homo sapiens, UniProt Q9UM73+Q9HC35+Q96SW2); assay: PROTAC activity at human CRBN/HiBit-tagged wild type human EML4-ALK variant 3b expressed in mouse BaF3 cells assessed as induction of EML4-ALK variant 3b fusion protein degradation incubated for 4 hrs by Nano-Glo HiBiT assay; format: cell-based
Protein cereblon/ALK tyrosine kinase receptor/Echinoderm microtubule-associated protein-like 4 (Homo sapiens, UniProt Q9UM73+Q9HC35+Q96SW2), sequence (Q96SW2 whole entry, change not shown, the tested form may be a part): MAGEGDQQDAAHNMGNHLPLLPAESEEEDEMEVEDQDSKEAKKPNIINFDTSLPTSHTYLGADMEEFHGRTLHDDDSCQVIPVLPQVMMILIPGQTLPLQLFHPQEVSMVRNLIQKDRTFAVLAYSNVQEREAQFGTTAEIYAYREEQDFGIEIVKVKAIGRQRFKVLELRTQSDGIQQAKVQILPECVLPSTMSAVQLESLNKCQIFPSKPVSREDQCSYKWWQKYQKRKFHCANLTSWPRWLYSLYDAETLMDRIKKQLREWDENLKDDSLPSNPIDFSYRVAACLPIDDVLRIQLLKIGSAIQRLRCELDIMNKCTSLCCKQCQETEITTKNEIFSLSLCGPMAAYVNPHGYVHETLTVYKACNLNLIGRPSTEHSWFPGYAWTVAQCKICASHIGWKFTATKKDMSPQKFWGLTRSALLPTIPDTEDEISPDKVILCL
Protein cereblon/ALK tyrosine kinase receptor/Echinoderm microtubule-associated protein-like 4 (Homo sapiens, UniProt Q9UM73+Q9HC35+Q96SW2), sequence (Q9HC35 whole entry, change not shown, the tested form may be a part): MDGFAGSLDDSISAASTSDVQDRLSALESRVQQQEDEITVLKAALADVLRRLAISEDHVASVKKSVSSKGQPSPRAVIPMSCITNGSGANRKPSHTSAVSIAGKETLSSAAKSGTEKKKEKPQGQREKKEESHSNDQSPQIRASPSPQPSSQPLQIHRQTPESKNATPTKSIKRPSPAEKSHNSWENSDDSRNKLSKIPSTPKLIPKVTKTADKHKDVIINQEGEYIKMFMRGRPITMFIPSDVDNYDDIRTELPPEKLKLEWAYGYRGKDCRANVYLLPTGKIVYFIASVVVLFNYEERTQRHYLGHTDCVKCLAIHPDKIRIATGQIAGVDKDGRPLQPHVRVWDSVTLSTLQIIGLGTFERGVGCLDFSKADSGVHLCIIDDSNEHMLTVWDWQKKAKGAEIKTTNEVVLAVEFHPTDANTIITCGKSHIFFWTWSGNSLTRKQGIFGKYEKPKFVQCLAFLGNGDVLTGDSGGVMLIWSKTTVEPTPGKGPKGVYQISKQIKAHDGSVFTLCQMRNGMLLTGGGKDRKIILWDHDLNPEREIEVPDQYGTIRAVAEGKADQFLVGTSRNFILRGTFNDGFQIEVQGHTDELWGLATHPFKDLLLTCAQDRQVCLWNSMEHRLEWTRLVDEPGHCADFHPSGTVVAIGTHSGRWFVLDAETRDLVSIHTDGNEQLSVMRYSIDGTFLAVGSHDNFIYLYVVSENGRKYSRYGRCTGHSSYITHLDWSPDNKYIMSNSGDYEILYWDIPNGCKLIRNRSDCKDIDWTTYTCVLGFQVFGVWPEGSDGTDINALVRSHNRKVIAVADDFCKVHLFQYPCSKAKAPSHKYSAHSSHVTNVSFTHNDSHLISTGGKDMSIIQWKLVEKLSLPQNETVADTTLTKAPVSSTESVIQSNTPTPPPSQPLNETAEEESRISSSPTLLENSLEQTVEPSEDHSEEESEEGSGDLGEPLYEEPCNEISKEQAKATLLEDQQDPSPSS
Protein cereblon/ALK tyrosine kinase receptor/Echinoderm microtubule-associated protein-like 4 (Homo sapiens, UniProt Q9UM73+Q9HC35+Q96SW2), sequence (Q9UM73 19-1620 limits assumed, change not shown): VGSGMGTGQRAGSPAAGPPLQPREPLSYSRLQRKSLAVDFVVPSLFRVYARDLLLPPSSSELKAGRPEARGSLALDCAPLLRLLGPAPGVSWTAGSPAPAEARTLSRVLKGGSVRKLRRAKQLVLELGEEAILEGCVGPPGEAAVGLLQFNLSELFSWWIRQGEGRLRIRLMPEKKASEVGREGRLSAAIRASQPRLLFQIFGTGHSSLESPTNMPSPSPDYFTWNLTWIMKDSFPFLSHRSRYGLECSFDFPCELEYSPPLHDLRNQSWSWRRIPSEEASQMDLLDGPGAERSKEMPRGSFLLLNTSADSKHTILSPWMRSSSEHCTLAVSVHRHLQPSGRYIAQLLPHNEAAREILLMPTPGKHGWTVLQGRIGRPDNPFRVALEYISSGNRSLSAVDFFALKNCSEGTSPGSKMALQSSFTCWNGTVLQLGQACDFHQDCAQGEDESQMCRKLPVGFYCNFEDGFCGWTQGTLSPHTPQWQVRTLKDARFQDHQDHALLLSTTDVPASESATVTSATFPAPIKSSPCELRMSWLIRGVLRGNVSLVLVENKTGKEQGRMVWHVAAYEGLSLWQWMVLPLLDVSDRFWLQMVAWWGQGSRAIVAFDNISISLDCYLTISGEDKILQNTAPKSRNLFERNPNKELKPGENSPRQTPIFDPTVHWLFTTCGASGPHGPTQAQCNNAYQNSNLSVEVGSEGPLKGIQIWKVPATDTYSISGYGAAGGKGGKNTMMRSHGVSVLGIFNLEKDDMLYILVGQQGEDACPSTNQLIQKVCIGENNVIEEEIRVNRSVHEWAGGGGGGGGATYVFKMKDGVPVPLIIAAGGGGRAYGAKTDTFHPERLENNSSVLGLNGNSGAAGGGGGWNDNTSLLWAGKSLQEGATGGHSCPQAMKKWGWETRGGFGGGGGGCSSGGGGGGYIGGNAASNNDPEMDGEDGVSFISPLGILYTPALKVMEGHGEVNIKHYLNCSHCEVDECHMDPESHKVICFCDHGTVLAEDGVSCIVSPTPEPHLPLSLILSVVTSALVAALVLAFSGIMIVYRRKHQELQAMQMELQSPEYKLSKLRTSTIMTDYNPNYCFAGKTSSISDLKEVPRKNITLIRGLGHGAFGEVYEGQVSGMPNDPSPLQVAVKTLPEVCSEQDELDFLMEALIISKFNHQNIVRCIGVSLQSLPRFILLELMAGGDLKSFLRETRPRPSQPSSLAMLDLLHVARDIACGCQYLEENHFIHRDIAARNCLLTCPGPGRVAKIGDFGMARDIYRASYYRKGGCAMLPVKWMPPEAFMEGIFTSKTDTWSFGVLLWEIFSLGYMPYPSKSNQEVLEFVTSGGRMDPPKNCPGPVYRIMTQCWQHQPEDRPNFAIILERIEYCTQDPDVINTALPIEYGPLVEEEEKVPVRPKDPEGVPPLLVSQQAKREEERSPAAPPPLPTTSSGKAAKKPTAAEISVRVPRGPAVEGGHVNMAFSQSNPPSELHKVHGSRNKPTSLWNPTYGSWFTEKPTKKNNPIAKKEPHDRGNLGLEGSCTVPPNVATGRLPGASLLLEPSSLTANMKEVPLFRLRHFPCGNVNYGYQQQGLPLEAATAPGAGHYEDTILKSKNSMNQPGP

BaF3 [4] = format: functional; conditions: Mus musculus, time 72 hrs
BaF3 [5] = assay: Antiproliferative activity against mouse Ba/F3 cells stably expressing HiBiT-tagged EML4-ALK variant 3 G1202R mutant assessed as cell growth inhibition incubated for 72 hrs by CellTiter-Glo assay; format: functional
Outline: (§1)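 Ba/F3 cells stably expressing HiBiT-tagged EML4-ALK v3 (wild type or the named kinase-site mutant) were treated with compound for 72 h. Growth inhibition was reported as log GI50.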

HepG2 [6] = assay: Cytotoxicity against human HepG2 cells assessed as reduction in cell viability incubated for 48 hrs by Hoechst 33342 staining based imaging analysis; format: toxicity; conditions: hepg2, 48 h
BaF3 [7] = assay: Antiproliferative activity against mouse Ba/F3 cells stably expressing HiBiT-tagged wild type EML4-ALK variant 3 assessed as cell growth inhibition incubated for 72 hrs by CellTiter-Glo assay; format: functional; outline: as §1
BaF3 [8] = assay: Antiproliferative activity against mouse Ba/F3 cells stably expressing HiBiT-tagged EML4-ALK variant 3 C1156Y mutant assessed as cell growth inhibition incubated for 72 hrs by CellTiter-Glo assay; format: functional; outline: as §1
HepG2 [9] = assay: Induction of phospholipidosis in human HepG2 cells assessed as […] incubated for 48 hrs by Hoechst 33342 staining based imaging analysis; format: toxicity, cell-based; conditions: hepg2, 48 h
BaF3 [10] = format: functional; conditions: Mus musculus, time 72 hrs; remark: listed apart in the source
[11] = biological target: T1, Aurora kinase A (Homo sapiens) (UniProt O14965); assay: Induction of AURKA degradation in human MOLT-4 cells incubated for 6 hrs by MS based proteomics analysis; format: cell-based
T1 sequence (whole entry): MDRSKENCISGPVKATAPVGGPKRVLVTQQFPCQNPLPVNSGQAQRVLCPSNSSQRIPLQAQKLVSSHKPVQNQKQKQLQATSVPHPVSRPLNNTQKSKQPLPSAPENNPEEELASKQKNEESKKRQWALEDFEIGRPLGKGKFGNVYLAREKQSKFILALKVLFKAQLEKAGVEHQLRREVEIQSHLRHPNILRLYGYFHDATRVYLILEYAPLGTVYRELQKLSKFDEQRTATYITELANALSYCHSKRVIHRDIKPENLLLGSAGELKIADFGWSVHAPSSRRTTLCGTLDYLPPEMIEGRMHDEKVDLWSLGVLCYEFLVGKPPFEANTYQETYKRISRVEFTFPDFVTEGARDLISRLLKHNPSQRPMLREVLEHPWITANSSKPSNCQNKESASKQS

[12] = Microsomal stability in human liver microsomes assessed as intrinsic clearance at 1 uM and measured upto 60 mins in presence of NADPH by LC-MS/MSC analysis; format: ADME, Microsome; conditions: read-out: CLH
[13] = biological target: Ribosomal protein S6 kinase alpha-1 (Homo sapiens) (UniProt Q15418); assay: Induction of RSK1 degradation in human MOLT-4 cells incubated for 6 hrs by MS based proteomics analysis; format: cell-based
[14] = biological target: Protein cereblon/ALK tyrosine kinase receptor/Echinoderm microtubule-associated protein-like 4 (Homo sapiens, UniProt Q9UM73+Q9HC35+Q96SW2, G1202R); assay: PROTAC activity at human CRBN/EML4-ALK variant 3b G1202R mutant expressed in mouse BaF3 cells assessed as induction of EML4-ALK fusion protein degradation incubated for 4 hrs by Nano-Glo HiBiT assay; format: cell-based
Erythrocyte [15] = assay: Hemolytic activity in mouse RBC assessed as hemolysis incubated for 45 mins by absorbance based microplate reader analysis; format: toxicity, cell-based; conditions: 0.75 h
[16] = biological target: Protein-tyrosine kinase 2-beta (Homo sapiens) (UniProt Q14289); assay: Induction of PTK2B degradation in human MOLT-4 cells incubated for 6 hrs by MS based proteomics analysis; format: cell-based
[17] = biological target: T2, Serine/threonine-protein kinase ULK1 (Homo sapiens) (UniProt O75385); assay: Induction of ULK1 degradation in human MOLT-4 cells incubated for 6 hrs by MS based proteomics analysis; format: cell-based
T2 sequence (whole entry): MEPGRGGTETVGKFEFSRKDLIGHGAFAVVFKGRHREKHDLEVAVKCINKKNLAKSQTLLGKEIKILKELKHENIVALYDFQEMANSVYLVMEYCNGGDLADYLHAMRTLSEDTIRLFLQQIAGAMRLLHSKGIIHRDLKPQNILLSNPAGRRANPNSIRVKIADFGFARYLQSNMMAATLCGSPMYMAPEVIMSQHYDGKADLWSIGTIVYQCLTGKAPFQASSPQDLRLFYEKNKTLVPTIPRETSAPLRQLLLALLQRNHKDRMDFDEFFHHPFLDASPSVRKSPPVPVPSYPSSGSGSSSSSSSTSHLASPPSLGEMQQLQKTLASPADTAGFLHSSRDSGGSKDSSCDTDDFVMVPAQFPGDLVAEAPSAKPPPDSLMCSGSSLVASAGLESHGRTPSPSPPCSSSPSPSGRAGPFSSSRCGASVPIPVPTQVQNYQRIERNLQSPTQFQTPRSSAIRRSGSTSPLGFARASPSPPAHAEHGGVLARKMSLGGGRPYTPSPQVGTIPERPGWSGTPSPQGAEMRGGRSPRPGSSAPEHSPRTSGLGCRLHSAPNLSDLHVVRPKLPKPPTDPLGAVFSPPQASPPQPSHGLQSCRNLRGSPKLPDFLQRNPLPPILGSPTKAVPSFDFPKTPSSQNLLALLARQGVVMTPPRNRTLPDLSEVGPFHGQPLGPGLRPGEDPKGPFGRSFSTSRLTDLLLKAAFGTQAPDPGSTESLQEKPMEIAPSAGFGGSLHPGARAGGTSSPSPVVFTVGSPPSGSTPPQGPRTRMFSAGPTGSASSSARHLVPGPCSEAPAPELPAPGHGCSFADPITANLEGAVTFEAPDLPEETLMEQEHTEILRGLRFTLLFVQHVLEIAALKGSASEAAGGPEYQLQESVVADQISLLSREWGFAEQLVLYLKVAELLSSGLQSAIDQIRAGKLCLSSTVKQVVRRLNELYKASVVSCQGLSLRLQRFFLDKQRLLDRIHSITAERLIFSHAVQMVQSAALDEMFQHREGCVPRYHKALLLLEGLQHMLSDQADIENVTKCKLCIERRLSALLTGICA

[18] = Oral bioavailability in C57BL/J6 mouse at 10 mg/kg and measured upto 24 hrs by LC-MS/MS analysis; format: ADME, organism-based; conditions: in vivo
Outline: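 Mouse PK was run with both oral and intravenous dosing, with 10 mg/kg as the study dose. Oral bioavailability was derived from comparing the two routes.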

[19] = biological target: Tyrosine-protein kinase Fer (Homo sapiens) (UniProt P16591); assay: Induction of FER degradation in human MOLT-4 cells incubated for 6 hrs by MS based proteomics analysis; format: cell-based
Erythrocyte [20] = assay: Hemolytic activity in human RBC assessed as hemolysis incubated for 45 mins by absorbance based microplate reader analysis; format: toxicity, cell-based; conditions: 0.75 h
[21] = Solubility of the compound in FeSSIF at pH 5.0 incubated for 24 hrs under shaking condition by UPLC-UV/HPLC-UV analysis; format: physicochemical
Mus musculus [22] = format: functional, organism-based; conditions: BALB/c, BaF3, dose 10.0 mg/kg, route po, time 14.0 day
Mus musculus [23] = format: functional, organism-based; conditions: BALB/c, BaF3, dose 10.0 mg/kg, route po, time 14.0 day; remark: listed apart in the source
[24] = Plasma protein binding in human; format: ADME, cell-free
[25] = Plasma protein binding in mouse; format: ADME, cell-free
BaF3 [26] = format: functional; conditions: Mus musculus, BaF3, 336 h, route po, time 14 day, read-out: TGI
[27] = Microsomal stability in human liver microsomes at 1 uM measured upto 60 mins in presence of NADPH by LC-MS/MSC analysis; format: ADME, Microsome; conditions: 1 h

Row | SMILES | GI50 (BaF3 [4]; read-out: pGI50 (converted)) | GI50 (BaF3 [5]) | GI50 (BaF3 [7]) | GI50 (BaF3 [8]) | GI50 (BaF3 [10]) | microsomal CLint at 1 µM [12] | Activity (Erythrocyte [15]) | F [18] | Activity (Erythrocyte [20]) | other results
1 | Cc1cc(Nc2ncc(Cl)c(Nc3ccccc3S(=O)(=O)C(C)C)n2)c(OC(C)C)cc1C1CCN(CCOCCOCCNC(=O)CNc2cccc3c2C(=O)N(C2CCC(=O)NC2=O)C3=O)CC1 (stereo not given) |  |  |  |  |  |  |  |  |  | IC50 [1]: 971 nM; Activity [2]: < 50%; DC50 [3]: 289 nM
2 | Cc1cc(Nc2ncc(Cl)c(Nc3ccccc3S(=O)(=O)C(C)C)n2)c(OC(C)C)cc1C1CCNCC1 [CERITINIB] | 501 nM | 2000 nM | 200 nM | 316 nM | 158 nM |  |  |  |  | Activity (HepG2 [6]): Non-Toxic; Activity (HepG2 [9]): Non-Toxic
3 | COc1cc(C2CCN(CCCC#Cc3cccc4c3CN(C3CCC(=O)NC3=O)C4=O)CC2)c(C)cc1Nc1ncc(Cl)c(Nc2ccccc2S(=O)(=O)C(C)C)n1 (stereo not given) |  |  |  |  |  | 10.5 µL/min/mg | Non-Toxic | 9% | Non-Toxic | IC50 [1]: 542 nM; Activity [11]: Active; Activity [13]: Active; DC50 [14]: 43 nM; Activity [16]: Active; Activity [17]: Active; DC50 [3]: 6.6 nM; Activity [19]: Active
4 | COc1cc(C2CCN(CC3CN(c4ccc5c(c4)C(=O)N(C4CCC(=O)NC4=O)C5=O)C3)CC2)c(C)cc1Nc1ncc(Cl)c(Nc2ccccc2S(=O)(=O)C(C)C)n1 (stereo not given) | 10 nM | 19.9 nM | 3.16 nM | 19.9 nM | 3.16 nM | 8 µL/min/mg | Non-Toxic | 28% | Non-Toxic | GI50 (BaF3 [4]; read-out: GI50): 10 nM; Activity (HepG2 [6]): Toxic; solubility thermodynamic at 24 h [21]: 122 µM (≈ 104 µg/mL); Activity (Mus musculus [22]): Active; Activity (Mus musculus [23]): Active; PPB [24]: > 99.9%; PPB [25]: > 99.9%; Activity (HepG2 [9]): Toxic; inhibition in vivo at 10 mg/kg (BaF3 [26]): 33%
5 | CCc1cc2c(cc1N1CCC(N3CCOCC3)CC1)C(C)(C)c1[nH]c3cc(C#N)ccc3c1C2=O [ALECTINIB] | 501 nM | 398 nM | 12.6 nM | 79.4 nM | 79.4 nM |  |  |  |  | 
6 | C[C@@H](Oc1cc(-c2cnn(C3CCNCC3)c2)cnc1N)c1c(Cl)ccc(F)c1Cl [CRIZOTINIB] | 2000 nM | 2000 nM | 1000 nM | 2000 nM | 2000 nM |  |  |  |  | 
7 | CCc1cc2c(cc1N1CCN(CC3CN(c4ccc5c(c4)C(=O)N(C4CCC(=O)NC4=O)C5=O)C3)CC1)C(C)(C)c1[nH]c3cc(C#N)ccc3c1C2=O (stereo not given) |  |  |  |  |  |  |  | 48% |  | Stability [27]: Stable
8 | COc1cc(CCNCCCCCC#Cc2cccc3c2C(=O)N(C2CCC(=O)NC2=O)C3=O)c(C)cc1Nc1ncc(Cl)c(Nc2ccccc2S(=O)(=O)C(C)C)n1 (stereo not given) |  |  |  |  |  | 59 µL/min/mg | Toxic |  | Toxic | 
